Paper PMC8920403 (Drug Delivery, 2022)

What was measured:
[1] = Ocular pharmacokinetics in rabbit eyes; assay type: in vivo, New Zealand White rabbits; conditions: after single topical administration; limit of quantitation 0.01 μg/mL
Outline: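 Forty-two male New Zealand White rabbits (2.0–2.5 kg) were split into lipid-carrier and suspension groups. Each received a single 50 μL instillation into the lower conjunctival sac of both eyes, with lids held closed for 15 s. At preset times, rabbits were killed with i.v. 4% phenobarbital sodium via the marginal ear vein. After a saline rinse of the ocular surface, aqueous humour was drawn at the limbus with a 26-G needle.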

[2] = test system: endothelial cells; conditions: at a dose of 7.5 µg/mL (0.1–100 µg/mL studied); ref Thiele et al., 2013; cited from earlier work
[3] = test system: corneal neovascularization (CNV); experiment: Alkali burn injury induced CNV in mice; assay type: in vivo, BALB/c mice; conditions: SRB-NLC 0.0125-0.05%, fluorescein staining
Outline: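 Male BALB/c mice (20–25 g) were anaesthetised with 1% sodium pentobarbital i.p. (80 mg/kg) plus 0.4% oxybuprocaine drops. 2 μL of 0.1 M NaOH on filter paper was applied to the right central cornea for 20 s, then rinsed with 20 mL saline. Groups of 16 received saline, test-compound lipid carrier (0.05, 0.025 or 0.0125%) or dexamethasone drops, 5 μL twice daily for 7 days. On day 7, corneas from three mice per group were fixed in 4% paraformaldehyde for 48 h, paraffin-processed, and 5 µm sagittal sections were H&E stained.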

[4] = test system: neovascular corneal area; conditions: topical solution 0.05 mg/mL SRB and 0.07 mg/mL DMSO; ref Yildirim et al., 2020; cited from earlier work
[5] = test system: experimental CNV; conditions: oral administration, dose-dependent; ref Seo et al., 2012; cited from earlier work
[6] = test system: PDGF-AB; experiment: ELISA of PDGF-AB in cornea of alkali burn CNV mice; assay type: in vivo, BALB/c mice; conditions: dexamethasone eye drops, days 3 and 7, P < 0.05
Outline: (§1)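 Alkali-burn CNV mice (0.1 M NaOH, 20 s) were given saline, test-compound lipid carrier or dexamethasone drops, 5 μL twice daily. On days 3 and 7, five mice per group were killed. Corneas were weighed, frozen at −80 °C, thawed at 4 °C for 0.5 h and minced. Tissue was extracted in 100 μL RIPA on ice for 1.5 h and spun at 12,000 rpm, 4 °C, 5 min. ELISA absorbance was read at 450 nm and normalised to BCA total protein. Mean ± SD; one-way ANOVA, with t test for pairs.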

[7] = test system: VEGF-A; experiment: ELISA of VEGF-A in cornea of alkali burn CNV mice; assay type: in vivo, BALB/c mice; conditions: dexamethasone eye drops, days 3 and 7, P < 0.05
Outline: as §1

Molecule | SRB levels in the aqueous humor (AH) [1] | Toxic effects on endothelial cells [2] | Recovery of corneal epithelial defects after alkali burn injury [3] | Percentage of the neovascular corneal area vs DMSO alone [4] | Development of experimental CNV [5] | PDGF-AB level in corneal tissue vs saline group [6] | VEGF-A level in corneal tissue vs saline group [7]
CNC(=O)c1cc(Oc2ccc(NC(=O)Nc3ccc(Cl)c(C(F)(F)F)c3)cc2)ccn1 [SRB, Sorafenib] | < 0.01 µg/mL | no toxic effects | could effectively promote the recovery of corneal epithelial defects | significantly lower | significantly reduced the development of experimental CNV | – | –
Dexamethasone sodium phosphate | – | – | – | – | – | significantly lower | significantly lower
